# Experimental data reported in ChEMBL document CHEMBL1149042, “Antihypertensive activity of 6-O-galloyl-D-glucose, a phenolic glycoside from Sapium sebiferum” (1994).
# Calls of active or inactive are those of the source. The rule behind the calls is not given here.
# What was measured:
# Rattus norvegicus [1] = experiment: Antihypertensive activity in SHR rat assessed as changes in tail arterial mean blood pressure at 1 mg/kg, iv; assay type: functional, Artery
# Procedure, shortened: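 Conscious SHR (250–280 g) with systemic pressure above 180 mm Hg, given a single bolus in Locke-Ringer solution into the cannulated femoral vein over 20 sec. Tail arterial mean pressure was taken by indirect tail-cuff with a photoelectric pulse sensor at 28 ± 1° without pre-warming, at 10-min intervals. Controls received vehicle.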
# Rattus norvegicus [2] = experiment: Antihypertensive activity in iv dosed SHR rat assessed as changes in tail arterial mean blood pressure relative to control; assay type: functional, organism-based; conditions: Artery
# Procedure, shortened: (§1)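 SHR rats (250–280 g) with systemic pressure above 180 mm Hg were used. Compound in Locke-Ringer solution was given as a single iv bolus over 20 sec into a cannulated femoral vein. Pressure was read by indirect tail-cuff with a photoelectric pulse sensor at 28 °C without pre-warming, every 10 min, versus pre-dose control. Controls received vehicle. Activity required a significant fall lasting at least 30 min.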
# Rattus norvegicus [3] = experiment: Antihypertensive activity in SHR rat assessed as reversible inhibition of pentobarbitol-induced increase in blood pressure at 20 mg/kg after 2 hrs; assay type: functional, organism-based; design: dose 20 mg/kg; procedure, shortened: as §1
# Rattus norvegicus [4] = experiment: Antihypertensive activity in iv dosed SHR rat assessed as reduction in pentobarbitol-induced increase in blood pressure; assay type: functional, organism-based
# Rattus norvegicus [5] = experiment: Antihypertensive activity in SHR rat assessed as changes in tail arterial mean blood pressure at 5 mg/kg, iv; assay type: functional, Artery; procedure, shortened: as §1
# Rattus norvegicus [6] = experiment: Antihypertensive activity in sham operated anesthetized SHR rat assessed as reduction of mean blood pressure at 1 mg/kg, iv; assay type: functional
# Procedure, shortened: (§2)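 Anaesthetized SHR given a single iv bolus. For adrenalectomized rats, bilateral adrenalectomy was done by dorsal approach under ether, with 24 h recovery before use. Sham-operated rats served as controls. Mean arterial pressure was recorded against vehicle-treated controls. Values are mean ± S.D. of 8 animals, and significance was tested by Dunnett's t-test.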
# Rattus norvegicus [7] = experiment: Antihypertensive activity in adrenalectomized anesthetized SHR rat assessed as reduction of mean blood pressure at 10 mg/kg, iv; assay type: functional; procedure, shortened: as §2
# Rattus norvegicus [8] = experiment: Antihypertensive activity in adrenalectomized anesthetized SHR rat assessed as reduction of mean blood pressure at 1 mg/kg, iv; assay type: functional; procedure, shortened: as §2
# Rattus norvegicus [9] = experiment: Vasorelaxation activity in SHR rat assessed as reduction of methoxamine-induced mean arterial blood pressure at 15 mg/kg, iv after 20 mins; assay type: functional
# Rattus norvegicus [10] = experiment: Inhibition of noradrenaline release in adrenalectomized anesthetized SHR rat plasma at 15 mg/kg, iv after 20 mins; assay type: functional
# Procedure, shortened: (§3)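 Plasma was sampled 20 min after a single iv bolus in anaesthetized adrenalectomized rats (bilateral, dorsal approach under ether, 24 h recovery) or sham-operated SHR. Blood (2 ml) came from the optic sinus under ether and was spun at 5,000 × g for 10 min at 4°. Plasma (200 μl) received 20 ng DHBA internal standard and was adsorbed onto alumina with 30 min shaking. Vehicle-treated rats were controls, n=8, mean ± S.D.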
# Rattus norvegicus [11] = experiment: Inhibition of noradrenaline release in sham operated anesthetized SHR rat plasma at 1 mg/kg, iv after 20 mins; assay type: functional; procedure, shortened: as §3
# Rattus norvegicus [12] = experiment: Vasorelaxation activity in SHR rat assessed as reduction of Bay-K 8644-induced mean arterial blood pressure at 5 mg/kg, iv after 20 mins; assay type: functional
# Rattus norvegicus [13] = experiment: Antihypertensive activity in sham operated anesthetized SHR rat assessed as reduction of mean blood pressure at 10 mg/kg, iv; assay type: functional; procedure, shortened: as §2
# Rattus norvegicus [14] = experiment: Inhibition of noradrenaline release in sham operated anesthetized SHR rat plasma at 10 mg/kg, iv after 20 mins; assay type: functional; procedure, shortened: as §3
# Rattus norvegicus [15] = experiment: Vasorelaxation activity in anesthetized normotensive rat assessed as reduction of Bay-K 8644-induced mean arterial blood pressure at 15 mg/kg, iv after 20 mins
# Rattus norvegicus [16] = experiment: Vasorelaxation activity in SHR rat assessed as reduction of methoxamine-induced mean arterial blood pressure at 10 mg/kg, iv after 20 mins; assay type: functional
# Rattus norvegicus [17] = experiment: Vasorelaxation activity in SHR rat assessed as reduction of methoxamine-induced mean arterial blood pressure at 5 mg/kg, iv after 20 mins; assay type: functional
# Rattus norvegicus [18] = experiment: Inhibition of noradrenaline release in adrenalectomized anesthetized SHR rat plasma at 5 mg/kg, iv after 20 mins; assay type: functional; procedure, shortened: as §3
# Rattus norvegicus [19] = experiment: Inhibition of noradrenaline release in adrenalectomized anesthetized SHR rat plasma at 10 mg/kg, iv after 20 mins; assay type: functional; procedure, shortened: as §3
# Rattus norvegicus [20] = experiment: Antihypertensive activity in adrenalectomized anesthetized SHR rat assessed as reduction of mean blood pressure at 15 mg/kg, iv; assay type: functional; procedure, shortened: as §2
# Rattus norvegicus [21] = experiment: Antihypertensive activity in adrenalectomized anesthetized SHR rat assessed as reduction of mean blood pressure at 5 mg/kg, iv; assay type: functional; procedure, shortened: as §2
# Rattus norvegicus [22] = experiment: Antihypertensive activity in sham operated anesthetized SHR rat assessed as reduction of mean blood pressure at 5 mg/kg, iv; assay type: functional; procedure, shortened: as §2
# Rattus norvegicus [23] = experiment: Inhibition of noradrenaline release in sham operated anesthetized SHR rat plasma at 5 mg/kg, iv after 20 mins; assay type: functional; procedure, shortened: as §3
# Rattus norvegicus [24] = experiment: Vasorelaxation activity in anesthetized normotensive rat assessed as reduction of Bay-K 8644-induced mean arterial blood pressure at 10 mg/kg, iv after 20 mins
# Rattus norvegicus [25] = experiment: Inhibition of noradrenaline release in sham operated anesthetized SHR rat plasma at 15 mg/kg, iv after 20 mins; assay type: functional; procedure, shortened: as §3
# Rattus norvegicus [26] = experiment: Antihypertensive activity in sham operated anesthetized SHR rat assessed as reduction of mean blood pressure at 15 mg/kg, iv; assay type: functional; procedure, shortened: as §2
# Rattus norvegicus [27] = experiment: Inhibition of noradrenaline release in adrenalectomized anesthetized SHR rat plasma at 1 mg/kg, iv after 20 mins; assay type: functional; procedure, shortened: as §3
# Rattus norvegicus [28] = experiment: Antihypertensive activity in SHR rat assessed as reduction in pentobarbitol-induced increase in blood pressure at 0.1 mg/kg, iv; assay type: functional; procedure, shortened: as §1
smiles,measurement,setting,value
O=C(OC[C@H]1O[C@@H](O)[C@H](O)[C@@H](O)[C@@H]1O)c1cc(O)c(O)c(O)c1,Activity,Rattus norvegicus [1],17.3 mmHg
same,Activity,Rattus norvegicus [2],Dose-dependent effect
same,Activity,Rattus norvegicus [3],Active
same,Activity,Rattus norvegicus [4],Active
same,Activity,Rattus norvegicus [5],29.6 mmHg
COC(=O)C1=C(C)NC(C)=C(C(=O)OC)C1c1ccccc1[N+](=O)[O-] [NIFEDIPINE],Activity,Rattus norvegicus [6],168.4 mmHg
same,Activity,Rattus norvegicus [7],132.4 mmHg
same,Activity,Rattus norvegicus [8],161.1 mmHg
same,Activity,Rattus norvegicus [1],10.8 mmHg
same,Activity,Rattus norvegicus [9],17.1 mmHg
same,Activity,Rattus norvegicus [10],1.12 pmol/mL
same,Activity,Rattus norvegicus [11],2.37 pmol/mL
same,Activity,Rattus norvegicus [12],34.1 mmHg
same,Activity,Rattus norvegicus [13],140.9 mmHg
same,Activity,Rattus norvegicus [14],1.62 pmol/mL
same,Activity,Rattus norvegicus [15],14.3 mmHg
same,Activity,Rattus norvegicus [16],29.8 mmHg
same,Activity,Rattus norvegicus [17],36.3 mmHg
same,Activity,Rattus norvegicus [18],1.76 pmol/mL
same,Activity,Rattus norvegicus [19],1.49 pmol/mL
same,Activity,Rattus norvegicus [20],110.4 mmHg
same,Activity,Rattus norvegicus [21],143.8 mmHg
same,Activity,Rattus norvegicus [22],151.2 mmHg
same,Activity,Rattus norvegicus [23],2.04 pmol/mL
same,Activity,Rattus norvegicus [24],23.6 mmHg
same,Activity,Rattus norvegicus [25],1.28 pmol/mL
same,Activity,Rattus norvegicus [26],118.7 mmHg
same,Activity,Rattus norvegicus [27],2.04 pmol/mL
COc1cc2nc(N3CCN(C(=O)c4ccco4)CC3)nc(N)c2cc1OC [PRAZOSIN],Activity,Rattus norvegicus [28],31.4 mmHg
